In brackets after ≈: the same amount, converted by molar mass.
What was measured:
Format in all cases: functional
Streptococcus pneumoniae [1] = test: Antibacterial activity against Erythromycin-susceptible Streptococcus pneumoniae ATCC 49619 assessed as reduction in microbial growth
Streptococcus pneumoniae [2] = test: Bactericidal activity against Erythromycin-susceptible Streptococcus pneumoniae ATCC 49619
Outline: (§1)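 Bacteria were exposed to 1- to 8-fold MIC of the sample, then transferred to fresh medium without antibacterial. After further incubation, colonies were counted. MBC was taken as the lowest concentration giving a >3 log10 reduction in colony number.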

Streptococcus pneumoniae [3] = test: Ratio of MBC to MIC against Erythromycin-susceptible Streptococcus pneumoniae ATCC 49619
Streptococcus pneumoniae [4] = test: Antibacterial activity against penicillin-susceptible Streptococcus pneumoniae PU09 harboring mef gene assessed as reduction in microbial growth
Streptococcus pneumoniae [5] = test: Bactericidal activity against penicillin-susceptible Streptococcus pneumoniae PU09 harboring mef gene
Outline: (§2)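 Bacteria were exposed to 1- to 8-fold their MIC of test sample, then transferred to fresh culture medium without antibacterial compound and incubated for the required time. Colonies were then counted. MBC is the lowest concentration giving a reduction in colony number of >3 Log₁₀.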

Streptococcus pneumoniae [6] = test: Ratio of MBC to MIC against penicillin-susceptible Streptococcus pneumoniae PU09
Streptococcus pneumoniae [7] = test: Antibacterial activity against MLSB-resistant Streptococcus pneumoniae 07P390 harboring ermB gene assessed as reduction in microbial growth
Streptococcus pneumoniae [8] = test: Bactericidal activity against MLSB-resistant Streptococcus pneumoniae 07P390 harboring ermB gene assessed as reduction in microbial growth; outline: as §2
Streptococcus pneumoniae [9] = test: Ratio of MBC to MIC against MLSB-resistant Streptococcus pneumoniae 07P390 harboring ermB
Staphylococcus aureus [10] = test: Antibacterial activity against MLSB/methicillin/ciprofloxacin-resistant Staphylococcus aureus PU32 harboring ermA gene assessed as reduction in microbial growth
Staphylococcus aureus [11] = test: Bactericidal activity against MLSB/methicillin/ciprofloxacin-resistant Staphylococcus aureus PU32 harboring ermA gene; outline: as §2
Staphylococcus aureus [12] = test: Ratio of MBC to MIC against MLSB/methicillin/ciprofloxacin-resistant Staphylococcus aureus PU32 harboring ermA gene
Staphylococcus aureus [13] = test: Antibacterial activity against MLSB/methicillin-resistant Staphylococcus aureus 15B196 assessed as reduction in microbial growth
Haemophilus influenzae [14] = test: Antibacterial activity against azithromycin-susceptible Haemophilus influenzae ATCC 49247 assessed as reduction in microbial growth
Haemophilus influenzae [15] = test: Bactericidal activity against azithromycin-susceptible Haemophilus influenzae ATCC 49247; outline: as §1
Haemophilus influenzae [16] = test: Ratio of MBC to MIC against azithromycin-susceptible Haemophilus influenzae ATCC 49247
Staphylococcus aureus [17] = test: Bactericidal activity against MLSB/methicillin-resistant Staphylococcus aureus 15B196; outline: as §2
Streptococcus pyogenes [18] = test: Antibacterial activity against MLSB-resistant Streptococcus pyogenes 12-206 harboring ermA gene assessed as reduction in microbial growth
Streptococcus pyogenes [19] = test: Bactericidal activity against MLSB-resistant Streptococcus pyogenes 12-206 harboring ermA gene; outline: as §2
Streptococcus pyogenes [20] = test: Ratio of MBC to MIC against MLSB-resistant Streptococcus pyogenes 12-206 harboring ermA gene

Row | SMILES | MIC (Streptococcus pneumoniae [1]) | MBC (Streptococcus pneumoniae [2]) | Ratio (Streptococcus pneumoniae [3]) | MIC (Streptococcus pneumoniae [4]) | MBC (Streptococcus pneumoniae [5]) | Ratio (Streptococcus pneumoniae [6]) | MIC (Streptococcus pneumoniae [7]) | MBC (Streptococcus pneumoniae [8]) | Ratio (Streptococcus pneumoniae [9]) | MIC (Staphylococcus aureus [10]) | MBC (Staphylococcus aureus [11]) | Ratio (Staphylococcus aureus [12]) | MIC (Staphylococcus aureus [13]) | MIC (Haemophilus influenzae [14]) | MBC (Haemophilus influenzae [15]) | Ratio (Haemophilus influenzae [16]) | MBC (Staphylococcus aureus [17]) | MIC (Streptococcus pyogenes [18]) | MBC (Streptococcus pyogenes [19]) | Ratio (Streptococcus pyogenes [20])
1 | CC[C@H]1OC(=O)[C@H](C)[C@@H](OC(=O)Cc2ccccn2)[C@H](C)[C@@H](O[C@@H]2O[C@H](C)C[C@H](N(C)C)[C@H]2O)[C@](C)(OC(=O)CCNC/C=C/c2cnc3ccccc3c2)C[C@@H](C)CN(C)[C@H](C)[C@@H](O)[C@]1(C)O | 0.125 µg/mL | 0.25 µg/mL (≈ 0.264 µM) | 2 | 2 µg/mL | 2 µg/mL (≈ 2.11 µM) | 1 | 1 µg/mL | > 8 µg/mL | >8 | 2 µg/mL | > 16 µg/mL | >8 | > 256 µg/mL | 8 µg/mL | 16 µg/mL (≈ 16.9 µM) | 2 | – | – | – | –
2 | CC[C@H]1OC(=O)[C@H](C)[C@@H](OC(=O)Cc2ccccn2)[C@H](C)[C@@H](O[C@@H]2O[C@H](C)C[C@H](N(C)C)[C@H]2O)[C@](C)(OC(=O)CCNCCCc2cnc3ccccc3c2)C[C@@H](C)CN(C)[C@H](C)[C@@H](O)[C@]1(C)O | 0.062 µg/mL | 0.062 µg/mL (≈ 0.0652 µM) | 1 | 2 µg/mL | 4 µg/mL (≈ 4.21 µM) | 2 | 2 µg/mL | 16 µg/mL | 8 | 4 µg/mL | 32 µg/mL (≈ 33.7 µM) | 8 | > 256 µg/mL | 16 µg/mL | 16 µg/mL (≈ 16.8 µM) | 1 | – | – | – | –
3 | CC[C@H]1OC(=O)[C@H](C)[C@@H](OC(=O)Cc2ccccn2)[C@H](C)[C@@H](O[C@@H]2O[C@H](C)C[C@H](N(C)C)[C@H]2O)[C@](C)(OC(=O)CCNCCNc2cc3c(=O)c(C(=O)O)cn(C4CC4)c3cc2Cl)C[C@@H](C)CN(C)[C@H](C)[C@@H](O)[C@]1(C)O | 0.25 µg/mL | 0.25 µg/mL (≈ 0.23 µM) | 1 | 4 µg/mL | 4 µg/mL (≈ 3.68 µM) | 1 | 1 µg/mL | > 8 µg/mL | >8 | 8 µg/mL | > 64 µg/mL | >8 | > 256 µg/mL | 16 µg/mL | 32 µg/mL (≈ 29.5 µM) | 2 | – | – | – | –
4 | CC[C@H]1OC(=O)[C@H](C)[C@@H](OC(=O)Cc2cccnc2)[C@H](C)[C@@H](O[C@@H]2O[C@H](C)C[C@H](N(C)C)[C@H]2O)[C@](C)(OC(=O)CCNCCC#Cc2ccc3c(c2)c(=O)c(C(=O)O)cn3C2CC2)C[C@@H](C)CN(C)[C@H](C)[C@H]2OC(=O)O[C@@]21C | 2 µg/mL | 8 µg/mL (≈ 7.36 µM) | 4 | 4 µg/mL | 16 µg/mL (≈ 14.7 µM) | 4 | 64 µg/mL | 128 µg/mL | 2 | 128 µg/mL | > 256 µg/mL | – | 256 µg/mL | 32 µg/mL | 64 µg/mL (≈ 58.9 µM) | 2 | > 256 µg/mL | 64 µg/mL | 64 µg/mL (≈ 58.9 µM) | 1
5 | CC[C@H]1OC(=O)[C@H](C)[C@@H](OC(=O)Cc2ccccn2)[C@H](C)[C@@H](O[C@@H]2O[C@H](C)C[C@H](N(C)C)[C@H]2O)[C@](C)(OC(=O)CCNCCC#Cc2ccc3c(c2)c(=O)c(C(=O)O)cn3C2CC2)C[C@@H](C)CN(C)[C@H](C)[C@@H](O)[C@]1(C)O | 0.25 µg/mL | 0.5 µg/mL (≈ 0.472 µM) | 2 | 2 µg/mL | 4 µg/mL (≈ 3.77 µM) | 2 | 64 µg/mL | 256 µg/mL | 4 | 128 µg/mL | > 256 µg/mL | – | > 256 µg/mL | 32 µg/mL | 64 µg/mL (≈ 60.4 µM) | 2 | > 256 µg/mL | 16 µg/mL | 128 µg/mL (≈ 121 µM) | 8
6 | CC[C@H]1OC(=O)[C@H](C)[C@@H](OC(=O)Cc2ccccn2)[C@H](C)[C@@H](O[C@@H]2O[C@H](C)C[C@H](N(C)C)[C@H]2O)[C@](C)(OC(=O)CCNCC#Cc2cnc3ccccc3c2)C[C@@H](C)CN(C)[C@H](C)[C@@H](O)[C@]1(C)O | 0.125 µg/mL | 0.125 µg/mL (≈ 0.132 µM) | 1 | 2 µg/mL | 2 µg/mL (≈ 2.11 µM) | 1 | 1 µg/mL | > 8 µg/mL | >8 | 2 µg/mL | 8 µg/mL (≈ 8.45 µM) | 4 | 128 µg/mL | 4 µg/mL | 4 µg/mL (≈ 4.23 µM) | 1 | > 256 µg/mL | – | – | –
7 | CC[C@H]1OC(=O)[C@H](C)[C@@H](OC(=O)Cc2ccccn2)[C@H](C)[C@@H](O[C@@H]2O[C@H](C)C[C@H](N(C)C)[C@H]2O)[C@](C)(OC(=O)CCN2CCN(c3nc4c(cc3F)c(=O)c(C(N)=O)cn4CC)CC2)C[C@@H](C)CN(C)[C@H](C)[C@@H](O)[C@]1(C)O | 0.5 µg/mL | 1 µg/mL (≈ 0.923 µM) | 2 | 2 µg/mL | 4 µg/mL (≈ 3.69 µM) | 2 | 64 µg/mL | 128 µg/mL | – | 32 µg/mL | > 256 µg/mL | >8 | 256 µg/mL | 8 µg/mL | 8 µg/mL (≈ 7.38 µM) | 1 | > 256 µg/mL | 16 µg/mL | > 128 µg/mL | >8
8 | CC[C@H]1OC(=O)[C@H](C)[C@@H](OC(=O)Cc2ccccn2)[C@H](C)[C@@H](O[C@@H]2O[C@H](C)C[C@H](N(C)C)[C@H]2O)[C@](C)(OC(=O)CCNCCC#Cc2ccc3c(c2)c(=O)c(C(N)=O)cn3C)C[C@@H](C)CN(C)[C@H](C)[C@@H](O)[C@]1(C)O | 0.25 µg/mL | 0.5 µg/mL (≈ 0.484 µM) | 2 | 2 µg/mL | 4 µg/mL (≈ 3.87 µM) | 2 | 256 µg/mL | > 256 µg/mL | – | 16 µg/mL | > 128 µg/mL | >8 | > 256 µg/mL | 32 µg/mL | 64 µg/mL (≈ 61.9 µM) | 2 | > 256 µg/mL | 8 µg/mL | > 64 µg/mL | >8
9 | CC[C@H]1OC(=O)[C@H](C)[C@@H](OC(=O)Cc2ccccn2)[C@H](C)[C@@H](O[C@@H]2O[C@H](C)C[C@H](N(C)C)[C@H]2O)[C@](C)(OC(=O)CCNCCC#Cc2cncc(C(N)=O)c2)C[C@@H](C)CN(C)[C@H](C)[C@@H](O)[C@]1(C)O | 0.25 µg/mL | 0.25 µg/mL (≈ 0.262 µM) | 1 | 2 µg/mL | 4 µg/mL (≈ 4.2 µM) | 2 | 128 µg/mL | > 256 µg/mL | – | 16 µg/mL | > 128 µg/mL | >8 | > 256 µg/mL | 64 µg/mL | 128 µg/mL (≈ 134 µM) | 2 | > 256 µg/mL | 4 µg/mL | > 32 µg/mL | >8
10 | CC[C@H]1OC(=O)[C@H](C)[C@@H](OC(=O)Cc2ccccn2)[C@H](C)[C@@H](O[C@@H]2O[C@H](C)C[C@H](N(C)C)[C@H]2O)[C@](C)(OC(=O)CCNCCC#Cc2ccc3c(c2)c(=O)c(C(=O)O)cn3C2CC2)C[C@@H](C)CN(C)[C@H](C)[C@H]2OC(=O)O[C@@]21C | 1 µg/mL | 1 µg/mL (≈ 0.921 µM) | 1 | 4 µg/mL | 8 µg/mL (≈ 7.36 µM) | 2 | 64 µg/mL | 64 µg/mL | – | 64 µg/mL | > 256 µg/mL | >4 | > 256 µg/mL | 64 µg/mL | 128 µg/mL (≈ 118 µM) | 2 | > 256 µg/mL | 32 µg/mL | 64 µg/mL (≈ 58.9 µM) | 2
11 | CC[C@H]1OC(=O)[C@H](C)[C@@H](OC(=O)Cc2ccccn2)[C@H](C)[C@@H](O[C@@H]2O[C@H](C)C[C@H](N(C)C)[C@H]2O)[C@](C)(OC(=O)CCNCCCCc2cnc3ccccc3c2)C[C@@H](C)CN(C)[C@H](C)[C@@H](O)[C@]1(C)O | 0.25 µg/mL | 0.5 µg/mL (≈ 0.519 µM) | 2 | 4 µg/mL | 4 µg/mL (≈ 4.15 µM) | 1 | 8 µg/mL | 32 µg/mL | 4 | 4 µg/mL | 16 µg/mL (≈ 16.6 µM) | 4 | 256 µg/mL | 16 µg/mL | 32 µg/mL (≈ 33.2 µM) | 2 | > 256 µg/mL | – | – | –

From ChEMBL document CHEMBL4680236, “Design, synthesis and structure-activity relationships of novel 15-membered macrolides: Quinolone/quinoline-containing sidechains tethered to the C-6 position of azithromycin acylides” (Eur J Med Chem, 2020)
